The list is not random: actives were taken first. Their share in the collection is about 3.4%.
TMEM16A act: activators or potentiators of mouse TMEM16A chloride channel; AID 623877; HEK293 TMEM16A/YFP-H148Q/I152L, iodide quench fluorescence; hits give low values; 340,000 tested, 0.3% active; B-score at 10 µM;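 active = fluorescence-ratio B-score plate-corrected deviation score at least 3 library SD below zero, with starting fluorescence score within 5 deviations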;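 also: channel opened by trigger with iodide after compound preincubation; score built on the fluorescence ratio of max minus min over baseline; more negative score means more quench and so TMEM16A activation or potentiation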
VIM-2 inhibitor: inhibitors of Pseudomonas aeruginosa VIM-2 metallo-beta-lactamase | AID 1527 | 290,000 tested, 0.89% active | purified VIM-2, nitrocefin hydrolysis, epi-absorbance fluorescence | inhibition, % at 5.6 µM;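 active = inhibition above the mean of all tested compounds plus 3 SD, cutoff set per screening run, cut at about 7.5% in these data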;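 also: red hydrolysis product quenches plate fluorescence so inhibitors raise well fluorescence; 0% = enzyme with DMSO and 100% = DMSO without enzyme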
TMEM16A inh: blocks the mouse calcium-activated chloride channel TMEM16A | HEK293 TMEM16A/YFP iodide influx fluorescence, ionomycin | normalized B-score (activity score, 25-100; higher = stronger inhibition) at 10 µM | 310,000 tested, 1.2% active | Q8BHY3;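 active = ratio plate-corrected score three or more library SD toward inhibition, starting fluorescence score within five deviations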;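 also: score derived from kinetic fluorescence span divided by baseline fluorescence per well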
CHT block: human CHT choline transport inhibition. Q9GZV3. CHT-expressing cells, membrane potential dye, choline response; hits give low values. B-score at 10 µM. 310,000 tested, 0.86% active. AID 488975;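 active = B-score over 3 SD under the library average, and starting fluorescence ratio not unusually high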;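 also: choline stimulus applied at its EC90 after an EC20 pre-addition; B-score computed on integrated fluorescence ratio after choline addition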
Target sequence (Q9GZV3 whole entry, looked up): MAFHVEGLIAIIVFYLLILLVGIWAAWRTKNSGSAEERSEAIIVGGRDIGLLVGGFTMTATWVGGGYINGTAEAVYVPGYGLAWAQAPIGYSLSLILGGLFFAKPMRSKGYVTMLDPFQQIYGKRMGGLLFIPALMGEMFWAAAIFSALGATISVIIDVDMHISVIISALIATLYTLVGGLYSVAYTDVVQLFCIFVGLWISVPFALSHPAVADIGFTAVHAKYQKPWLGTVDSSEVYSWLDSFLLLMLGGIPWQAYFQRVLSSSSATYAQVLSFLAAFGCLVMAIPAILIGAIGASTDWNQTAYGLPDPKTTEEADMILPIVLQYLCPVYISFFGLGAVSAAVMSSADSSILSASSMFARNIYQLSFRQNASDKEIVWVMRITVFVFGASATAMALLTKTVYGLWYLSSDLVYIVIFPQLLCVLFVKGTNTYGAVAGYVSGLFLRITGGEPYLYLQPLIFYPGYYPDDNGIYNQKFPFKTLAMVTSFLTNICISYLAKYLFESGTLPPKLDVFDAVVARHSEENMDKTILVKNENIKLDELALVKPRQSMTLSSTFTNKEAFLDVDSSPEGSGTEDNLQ
IMP-1 inh: inhibitors of Pseudomonas aeruginosa IMP-1 metallo-beta-lactamase; purified IMP-1, nitrocefin hydrolysis, epi-absorbance fluorescence; inhibition, % at 5.6 µM; 290,000 tested, 0.45% active; AID 1556;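 active = inhibition above the mean plus 3 SD of all compounds in the same screening run, cut at about 4.5% in these data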;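 also: 0% = IMP-1 with DMSO and 100% = DMSO wells lacking enzyme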
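Material – recombinant IMP-1 enzyme, purified · Amount – IMP-1 0.2 nM before substrate addition · Medium – HEPES buffer pH 7.1 with ZnSO4 and Brij 35 · Timing – 25 °C, 15 min preincubation, 25 min reaction · Measured by – plate fluorescence quenching by hydrolysis product, ex 480/em 530 nm · Read-out – percent enzyme inhibition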
CHT allo act: allosterically activates the human high affinity choline transporter; 310,000 tested, 0.49% active; Q9GZV3; B-score at 10 µM; CHT-expressing cells, membrane potential dye, choline EC20; hits give high values; LV-AA mutant CHT in HEK293 cells; AID 488977;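 active = initial fluorescence not abnormally high and integrated response B-score, plate-corrected, over 3 SD above library mean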
TMEM16A reconf: re-confirmation of mouse TMEM16A chloride channel inhibitors. shares compounds with TMEM16A inh. HEK293 TMEM16A/YFP-H148Q, iodide quench fluorescence; ionomycin added to raise cell calcium. inhibition, % at 10 µM. 2,300 tested, 39% active;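 active = mean duplicate percent inhibition, scaled so buffer wells are 0 and the reference blocker 100, over three buffer SD above buffer mean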
HEK293 Ca mobil: alters calcium mobilization in TMEM16A HEK293 cells, counter-screen; shares compounds with TMEM16A inh; TMEM16A/YFP HEK293, Fluo4 calcium mobilization; calcium response (% of ionomycin), % at 10 µM; 2,300 tested, 2% active; AID 652231;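 active = duplicate-averaged calcium signal over 20% of the ionomycin maximum, relative to buffer baseline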;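 also: each well's signal is peak minus trough fluorescence divided by its pre-addition baseline; 0% = buffer wells and 100% = ionomycin wells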
Parental YFP cnt: parental YFP-HEK293 iodide quench counter-screen activity | shares compounds with TMEM16A inh | ionomycin | AID 652233 | 2,300 tested, under 10 active | YFP ratio F(max-min)/F0 at 10 µM;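 active = yellow fluorescent protein signal ratio exceeding the buffer control mean by over 5 SD of those controls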;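 also: ratio is mean of duplicate wells from kinetic YFP trace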
ClC-1 rat inh: blocks the rat ClC-1 voltage-dependent chloride channel; AID 652236; 2,300 tested, under 10 active; CHO ClC-1-YFP, iodide influx fluorescence quench; iodide control reads 0, buffer control 100; ratio percent, % at 10 µM; shares compounds with TMEM16A inh;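 active = duplicate-mean ratio percent above the mean of iodide-only control wells, which defines zero, plus 5 of their SD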;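 also: higher percent means stronger block of ClC-1 iodide influx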
Starred values were filed as active, the others as inactive; i = inactive; / = not tested or not shown.

SMILES	TMEM16A act	VIM-2 inhibitor	TMEM16A inh	CHT block	IMP-1 inh	CHT allo act	TMEM16A reconf	HEK293 Ca mobil	Parental YFP cnt	ClC-1 rat inh
COc1ccc(C(=O)COC(=O)c2ccccc2NS(=O)(=O)c2ccc(O)c([N+](=O)[O-])c2)cc1	i	-4	25*	i	-3	i	30%*	i	-0.86	-10
C=CCn1c(SCc2c(C)noc2C)nc2cc(C(=O)O)ccc2c1=O	i	-1	i	i	-4	i	/	/	/	/
O=C(Nc1nc(-c2ccccc2)cs1)c1ccc2c(=O)n3c(nc2c1)CCCCC3	i	-2	100*	i	-2	i	i	i	-1.2	-2
O=C(O)c1ccn(CSc2cc(Cl)ccc2Cl)n1	i	/	/	/	/	/	/	/	/	/
CC(=O)c1ccc(OCC(=O)NC(=O)NC2CCCCC2)cc1	i	-1	i	i	-2	i	/	/	/	/
COc1ccc(-c2nc(CS(=O)(=O)CC(=O)NCc3ccccc3OC)c(C)o2)cc1	i	0	i	i	0	i	/	/	/	/
NC(=O)CSc1nnc(Cn2c(=O)sc3ccccc32)n1-c1cccc(Cl)c1	i	1	25*	i	1	i	i	i	-1.3	-6
CCN1CCc2c(OCC(=O)Nc3cccc(C)c3C)cccc2C1=O	/	-1	i	i	-2	i	/	/	/	/
COc1cc2ccccc2cc1C(=O)Nc1ccccc1Cl	i	1	100*	i	0	i	70%*	i	-0.77	-16
CC(C)C(NC(=O)c1ccc(C(C)(C)C)cc1)C(=O)N1CCC(C(N)=O)CC1 (configuration not stated)	i	/	/	/	/	/	/	/	/	/
O=C(c1ccncc1)c1ccc(N2CCN(C3CC(=O)N(Cc4ccccc4)C3=O)CC2)cc1 (configuration not stated)	i	3	100*	i	-5	i	25%*	i	-0.89	-6
CC(C)CC1CC(=O)OC1(C)C(=O)CSc1nc2ccccc2s1 (configuration not stated)	i	-1	100*	i	-1	i	i	i	-1.2	-6
CC(C)(C)n1ncc2c(=O)n(CC(=O)c3ccccc3)cnc21	i	0	i	i	-2	i	/	/	/	/
CC(C)(C)NC(=O)C(c1ccc(F)cc1)N(C(=O)CCC(=O)Nc1ccccn1)C1CCCC1 (configuration not stated)	i	-6	i	i	-4	i	/	/	/	/
O=C(c1cc2c(ccc3ccccc32)oc1=O)N1CCCC1	i	0	100*	i	0	i	i	i	-1.1	-8
O=C(Oc1ccc2ccccc2c1Cl)N1CCCCCC1	i	1	25*	i	0	i	i	i	-0.76	-14
CCCCc1nnc(NC(=O)C2CC(=O)N(Cc3ccccc3)C2)s1 (configuration not stated)	i	-1	i	i	0	i	/	/	/	/
COc1ccc(OCc2cc(C(=O)N3C[C@H]4CC[C@H]3C4)no2)c(Cl)c1	i	0	i	i	-2	i	/	/	/	/
O=C(c1ccc(-c2ccccc2)cc1)c1ccccc1C(=O)N1CCOCC1	i	-4	100*	i	-4	i	i	i	-1.2	-10
C=CCN(c1ccccc1)S(=O)(=O)c1cccc(C(=O)NCC2CCCO2)c1 (configuration not stated)	i	-3	i	i	-4	i	/	/	/	/
CN1/C(=C\C(=O)c2ccco2)C(C)(C)c2ccccc21	i	1	i	i	-2	i	26%*	i	-0.68	-2
CC1(C(=O)NC(=S)NNC(=O)c2ccncc2)CCCCC1	i	-2	i	i	-1	i	/	/	/	/
CCCc1nc(N2CCOCC2)c(C#N)c2c1CCCC2	i	0	100*	i	1	i	i	i	-1.1	-10
Clc1ccc(OCc2nnc(SCc3nc4ccccc4[nH]3)n2Cc2ccco2)cc1	i	-3	25*	i	-2	i	i	i	-1.1	-18
N#Cc1nc(Cc2cccc3ccccc23)oc1NCc1ccc(F)cc1	i	0	100*	i	-3	i	i	i	-0.91	3
SMILES	TMEM16A act	VIM-2 inhibitor	TMEM16A inh	CHT block	IMP-1 inh	CHT allo act	TMEM16A reconf	HEK293 Ca mobil	Parental YFP cnt	ClC-1 rat inh
O=C(c1cccc(S(=O)(=O)N2CCc3ccccc32)c1)N1CCCC(C(F)(F)F)C1 (configuration not stated)	i	/	i	i	/	i	/	/	/	/
O=C(Nc1ccc2c(c1)C(=O)N(CC1CCCO1)C2=O)c1ccc(Cl)c(Cl)c1 (configuration not stated)	i	0	100*	i	-3	i	52%*	i	-0.89	-26
CCCCC(=O)NNC(=O)N1c2ccccc2Sc2ccccc21	i	-2	i	i	-4	i	/	/	/	/
CCOC(=O)c1c(NC(=O)c2nn(CC)cc2Br)c(C#N)nn1-c1ccccc1	i	-1	100*	i	0	i	i	i	-0.92	-10
COc1cccc(/C=C2\Oc3cc(OC(=O)N4CCOCC4)ccc3C2=O)c1	i	-3	i	i	-3	i	/	/	/	/
CN1/C(=C\C(=O)c2cncc(Br)c2)C(C)(C)c2ccccc21	i	2	i	i	0	i	22%*	i	-0.72	-8
Cc1cc2cc(CN(CCN(C)C)C(=S)NCc3ccco3)c(=O)[nH]c2cc1C	i	0	i	i	1	i	/	/	/	/
C=CCSc1nc(-c2ccccc2)c(C#N)c(=O)[nH]1	i	-1	i	i	-2	i	/	/	/	/
CCOc1ccc(Nc2ccnc3cc(Cl)ccc23)cc1	i	-2	i	i	-3	i	/	/	/	/
CCCSc1nsc(NC(=O)Nc2ccc(F)cc2F)n1	i	0	100*	i	1	i	66%*	i	-0.82	-24
Cc1ccc(C)c(Cn2c3ccccc3c3cnn(CC(=O)NCCN4CCOCC4)c(=O)c32)c1	i	-2	i	i	-4	i	/	/	/	/
C[C@@H](C(=O)Nc1ccc2ccccc2c1)[C@H]1C[C@]1(C)[C@H](NC(=O)c1cnccn1)c1ccccc1	i	1	i	i	0	i	i	i	-1.2	-9
